From the array DNA melting data of Ke et al. (doi:10.1101/2024.01.08.574731) come the findings set out here.

Data set [1] is described as follows: folding enthalpy; higher = less favourable; fluorescence melt of hairpins on a sequencing array, two-state fit. To be noted: sodium 0.088 M. The procedure, abridged:
(§1)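 To match UV melts, fitted temperatures were raised by 9.35 °C. These fits were bootstrapped two-state models that gave melting temperature and folding enthalpy, combined by inverse variance over four replicates. The input was normalised Cy3 fluorescence of library hairpins with annealed Cy3 and quencher oligos on a sequenced MiSeq flow cell, imaged in 50 mM Na-HEPES pH 8.0, 25 mM NaCl in 2.5 °C steps up to 60 °C.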

A short description of data set [2]: melting temperature; fluorescence melt of hairpins on a sequencing array, two-state fit, raised by 9.35 °C to match UV melts. The conditions noted are these: sodium 0.088 M. Put shortly: as §1

GCAGCCGGAAACGGCCGC ((.((((....)))).)): the folding enthalpy in data set [1] is -17.2 kcal/mol. Moreover, in data set [2], the Tm is 58.9 °C.

As for GATCACTAATGTGATC ((((((....)))))), the folding enthalpy in data set [1] is -35.2 kcal/mol. The Tm in data set [2] turned out to be 55.1 °C.

With GCTTCCGAAAGGATGAGC ((((((....)))..))), the folding enthalpy in data set [1] is -18.7 kcal/mol. Further, the Tm in data set [2] stood at 41.2 °C.

For the sequence GATCTTCATGAAGATC ((((((....)))))), in data set [1], the folding enthalpy was -43.4 kcal/mol. In data set [2], the Tm was 51.1 °C.

GTGCATCGAAAGATCAC (((.(((....)))))): in data set [1], the folding enthalpy is -24.2 kcal/mol. The Tm in data set [2] turned out to be 46.8 °C.

As for GCAGTGCGAAAGCTCAGC ((.(.((....)).).)), the folding enthalpy in data set [1] is -14.7 kcal/mol. Moreover, the Tm in data set [2] stood at 49.2 °C.

Turning to GTCAAGCCGAAAGGCGAC (((..(((....)))))), the folding enthalpy in data set [1] is -12.2 kcal/mol. The Tm in data set [2] worked out at 45.1 °C.

Turning to GTTGGACGAAAGTCAAAC (((.(((....))).))), the folding enthalpy in data set [1] is -26.9 kcal/mol. Moreover, the Tm in data set [2] stood at 50.9 °C.

Turning to GATCCAGATTGGATC ((((((...)))))), the folding enthalpy in data set [1] is -34.1 kcal/mol. The Tm in data set [2] came to 50.6 °C.

With GTTGCCTCGAAAGAGAAC (((..(((....)))))), the folding enthalpy in data set [1] was -12.1 kcal/mol. Also, the Tm in data set [2] amounted to 25.4 °C.

In the case of GTCGCTCGAAAGAGTGAC (((.(((....))).))), in data set [1], the folding enthalpy was -43.3 kcal/mol. The Tm in data set [2] came out at 62.6 °C.

On to GATCCCATAAGGGATC ((((((....)))))), for which, in data set [1], the folding enthalpy was -39.4 kcal/mol. For the same sequence, the Tm in data set [2] stood at 63.9 °C.

Take CGCCGCGGAAACGCGCG (((.(((....)))))): the folding enthalpy in data set [1] is -16.6 kcal/mol. Besides, the Tm in data set [2] was 66.6 °C.

Turning to ACGTAGAAATACGT (((((....))))), the folding enthalpy in data set [1] is -19.9 kcal/mol. Besides, the Tm in data set [2] amounted to 37.9 °C.

For GATCAACAAGTTGATC ((((((....)))))), the folding enthalpy in data set [1] was -34.2 kcal/mol. Further, the Tm in data set [2] was determined as 51.8 °C.

For GGCCACGGAAACACGGCC ((((..(....)..)))), the folding enthalpy in data set [1] was -32.5 kcal/mol. Also, in data set [2], the Tm was 47.8 °C.

As for GTCGAGCGAAAGCTAGAC (((.(((....))).))), the folding enthalpy in data set [1] was -33.5 kcal/mol. The Tm in data set [2] is 60.5 °C.

Turning to GCACCAGGAAACTGGCGC ((.((((....)))).)), the folding enthalpy in data set [1] was -41.4 kcal/mol. Moreover, the Tm in data set [2] stood at 55.6 °C.

As for GCCGGGCGAAAGCAGGGC (((..((....))..))), the folding enthalpy in data set [1] was -29 kcal/mol. The Tm in data set [2] was 62.2 °C.

As to GCTCGCGGAAACGCAAGC (((.(((....))).))), the folding enthalpy in data set [1] is -28.7 kcal/mol. Moreover, the Tm in data set [2] is 49.8 °C.

GTGACCGGAAACGGCCAC (((.(((....))).))): the folding enthalpy in data set [1] is -39 kcal/mol. In addition, in data set [2], the Tm was found to be 54.2 °C.

With CGGGTGAAAACCCG (((((....))))), in data set [1], the folding enthalpy was -28.9 kcal/mol. The Tm in data set [2] turned out to be 68.6 °C.

Take GGAATTGAAAAATTCC ((((((....)))))): in data set [1], the folding enthalpy is -28.9 kcal/mol. Moreover, the Tm in data set [2] stood at 48 °C.

For the sequence GACGATGGAAACGTCGTC (((((.(....).))))), the folding enthalpy in data set [1] is -35.1 kcal/mol. The Tm in data set [2] came out at 54.5 °C.

As to GACGGGGGAAACTCCGTC (((((.(....).))))), the folding enthalpy in data set [1] was -37.9 kcal/mol. In addition, in data set [2], the Tm worked out at 58.1 °C.

Consider GTCAGCACGAAAGTGGAC (((..(((....)))))), for which, in data set [1], the folding enthalpy was -18 kcal/mol. Also, in data set [2], the Tm was 37.6 °C.

For the sequence GATGTGGAAACACATC ((((((....)))))), the folding enthalpy in data set [1] is -35.5 kcal/mol. In addition, the Tm in data set [2] is 57.1 °C.

Regarding GACGCTGGAAACAGCACC (..((((....))))..), in data set [1], the folding enthalpy is -11.1 kcal/mol. Besides, the Tm in data set [2] was 30 °C.

Turning to GATCGTACTAACGATC ((((((....)))))), the folding enthalpy in data set [1] was -39.1 kcal/mol. The Tm in data set [2] came out at 54.8 °C.

On to GCTATTTCGAAAGAAAGC (((..(((....)))))), for which the folding enthalpy in data set [1] was -12.5 kcal/mol. Also, the Tm in data set [2] amounted to 28.3 °C.

With GATCCAGCGATGGATC ((((((....)))))), the folding enthalpy in data set [1] is -42.4 kcal/mol. Moreover, the Tm in data set [2] is 55.6 °C.

Regarding GCCTCGCGAAAGCGCAGC ((..(((....)))..)), the folding enthalpy in data set [1] is -9.54 kcal/mol. Further, the Tm in data set [2] worked out at 39.8 °C.

With GATCGAGGTTCGATC ((((((...)))))), the folding enthalpy in data set [1] is -38.6 kcal/mol. The Tm in data set [2] worked out at 51.6 °C.

As for GTTCGAGGAAACTCGAAC (((((((....))))))), the folding enthalpy in data set [1] is -42.3 kcal/mol. Moreover, in data set [2], the Tm was determined as 65 °C.

In the case of GAATCACGAAAGTGTTTC (((.(((....))).))), the folding enthalpy in data set [1] was -24.7 kcal/mol. For the same sequence, in data set [2], the Tm was 41.5 °C.

Turning to GTGAGGGGAAACCCTCAC (((((((....))))))), the folding enthalpy in data set [1] is -33.4 kcal/mol. The Tm in data set [2] turned out to be 67.7 °C.

GGTTCCGAAAGGAAAACC ((((((....)))..))): the folding enthalpy in data set [1] was -18.5 kcal/mol. The Tm in data set [2] was found to be 43.6 °C.
